Experimental data reported in ChEMBL document CHEMBL3817756, “Synthesis and Anti-Influenza Activity of Pyridine, Pyridazine, and Pyrimidine C-Nucleosides as Favipiravir (T-705) Analogues” (J Med Chem, 2016).
Activity calls are given as the source filed them. The calls are words filed in the database; no cut-off is given here.

Assays:
[1] = test system: Influenza A virus; assay: Antiviral activity against Influenza A virus A/WSN/33(H1N1) infected in MDCK cells assessed as inhibition of neuraminidase activity using 2'-(4-methylumbelliferyl)-alpha-D-N-acetylneuraminic acid substrate pretreated with cells for 24 hrs followed by viral infection measured after 20 hrs by fluorescence assay; type: functional, organism-based; settings: A/WSN/1933(H1N1)
Summary of the method: (§1)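 MDCK cells at 1 × 10^4 cells/well in DMEM with 0.3% FBS, 1% penicillin/streptomycin and 1% DMSO. After 24 h, serially diluted compound was added for a further 24 h. Cells were infected with A/WSN/33 at 250 IU/well for 20 h at 37 °C. Supernatant was replaced with 25 μM MUNANA in 33 mM MES, pH 6.5, for 45 min at 30 °C. Reaction stopped with glycine pH 10.5/25% ethanol; fluorescence read at ex 355/em 460 nm. EC50 averaged over n ≥ 2.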

[2] = Cytotoxicity against MDCK cells after 10 mins by CellTiter-Glo assay; type: cell-based, Canis lupus familiaris; settings: dog
Summary of the method: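 Uninfected cultures run in parallel with the MDCK neuraminidase antiviral assay. CellTiter-Glo reagent added, 10 min at room temperature, luminescence read.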

[3] = test system: Tni; assay: (§2) Binding affinity to recombinant Influenza A virus A/chicken/Nanchang/3-120/01(H3N2) RNA polymerase subunit C-terminal TAP/His6-tagged PA/PB1/PB2 expressed in Tni cells assessed as compound incorporation by measuring 14-mer product formation using 5'-pApG/14-nucleotide RNA with U as nucleotide as primer/template at 100 uM after 30 mins in presence of [alpha-33P]CTP by PAGE analysis; type: cell-based
[4] = test system: Tni; assay: as §2, with “measuring 10 to” for “measuring”, “C” for “U”; type: cell-based
[5] = Inhibition of recombinant human Norovirus GII.4 RNA-dependent RNA polymerase expressed in Escherichia coli assessed as inhibition of [3H]UTP incorporation using HCV 5'-untranslated region RNA template incubated for 2.5 hrs by radiometric assay
[6] = Inhibition of HCV NS5B RNA-dependent RNA polymerase assessed as inhibition of [3H]CTP incorporation using HCV 5'-untranslated region RNA template incubated for 2 hrs; design: species or system Hepacivirus hominis
[7] = Inhibition of human rhinovirus 16 RNA-dependent RNA polymerase assessed as inhibition of [3H]UTP incorporation using HCV 5'-untranslated region RNA template incubated for 2.5 hrs by radiometric assay; design: species or system rhinovirus A16
[8] = Drug metabolism in NHBE cells assessed as ((2R,3S,4R,5S)-5-(2-carbamoyl-3-fluoropyridin-4-yl)-3,4-dihydroxytetrahydrofuran-2-yl)methyl tetrahydrogen triphosphate level per million cells at 50 uM after 24 hrs by LC-MS/Ms analysis; type: ADME, cell-based; settings: human
[9] = test system: A549; assay: Drug metabolism in human A549 cells assessed as ((2R,3S,4R,5S)-5-(2-carbamoyl-3-fluoropyridin-4-yl)-3,4-dihydroxytetrahydrofuran-2-yl)methyl tetrahydrogen triphosphate level per million cells at 50 uM after 24 hrs by LC-MS/Ms analysis; type: ADME, cell-based; settings: a549, 24 h
[10] = test system: MDCK; assay: Drug metabolism in MDCK cells assessed as ((2R,3S,4R,5S)-5-(2-carbamoyl-3-fluoropyridin-4-yl)-3,4-dihydroxytetrahydrofuran-2-yl)methyl tetrahydrogen triphosphate level per million cells at 50 uM after 24 hrs by LC-MS/Ms analysis; type: ADME, cell-based, Canis lupus familiaris; settings: dog
[11] = Drug metabolism in NHBE cells assessed as ((2R,3S,4R,5S)-5-(2-carbamoyl-3-fluoropyridin-4-yl)-3,4-dihydroxytetrahydrofuran-2-yl)methyl dihydrogen phosphate level per million cells at 50 uM after 24 hrs by LC-MS/Ms analysis; type: ADME, cell-based; settings: human
[12] = test system: A549; assay: Drug metabolism in human A549 cells assessed as ((2R,3S,4R,5S)-5-(2-carbamoyl-3-fluoropyridin-4-yl)-3,4-dihydroxytetrahydrofuran-2-yl)methyl dihydrogen phosphate level per million cells at 50 uM after 24 hrs by LC-MS/Ms analysis; type: ADME, cell-based; settings: a549, 24 h
[13] = test system: MDCK; assay: Drug metabolism in MDCK cells assessed as ((2R,3S,4R,5S)-5-(2-carbamoyl-3-fluoropyridin-4-yl)-3,4-dihydroxytetrahydrofuran-2-yl)methyl dihydrogen phosphate level per million cells at 50 uM after 24 hrs by LC-MS/Ms analysis; type: ADME, cell-based, Canis lupus familiaris; settings: dog
[14] = test system: Influenza A virus; assay: Antiviral activity against Influenza A virus A/WSN/33(H1N1) infected in NHBE cells; type: functional, organism-based; settings: A/WSN/1933(H1N1)
[15] = test system: Influenza A virus; assay: Antiviral activity against Influenza A virus A/WSN/33(H1N1) infected in human A549 cells; type: functional, organism-based; settings: A/WSN/1933(H1N1)
[16] = test system: Influenza A virus; assay: Antiviral activity against Influenza A virus infected in MDCK cells; type: functional, organism-based; summary of the method: as §1
[17] = test system: A549; assay: Drug metabolism in human A549 cells assessed as nucleoside triphosphate formation at 50 uM after 24 hrs by LC-MS/Ms analysis; type: ADME, cell-based; settings: a549, 24 h, BLD = below limit of detection

Structure (SMILES)	EC50 [1] [µM]	CC50 at 10 min [2] [µM]	Drug metabolism [17]	also measured
NC(=O)c1nccc([C@@H]2O[C@H](CO)[C@@H](O)[C@H]2F)c1F	87	306	–	–
NC(=O)c1nccc([C@@H]2O[C@H](COP(=O)(O)OP(=O)(O)OP(=O)(O)O)[C@@H](O)[C@H]2O)c1F	–	–	–	Activity [3]: Active; Activity [4]: Active; IC50 [5]: 3.5 µM; IC50 [6]: 5.3 µM; IC50 [7]: 4 µM
NC(=O)c1nc(F)cn([C@@H]2O[C@H](CO)[C@@H](O)[C@H]2O)c1=O	2.2	> 400	–	–
NC(=O)c1nccc([C@@H]2O[C@H](CO)[C@@H](O)[C@H]2O)c1F	1.9	> 400	–	Drug metabolism [8]: 21.6 pmol; Drug metabolism [9]: 11.6 pmol; Drug metabolism [10]: 192 pmol; Drug metabolism [11]: 262 pmol; Drug metabolism [12]: 41 pmol; Drug metabolism [13]: 48.5 pmol; EC50 [14]: 29.5 µM; EC50 [15]: 52 µM; EC50 [16]: 1900 nM
NC(=O)c1nc(F)cnc1O [FAVIPIRAVIR]	2.7	> 400	–	–
NC(=O)c1cc([C@@H]2O[C@H](CO)[C@@H](O)[C@H]2O)ccn1	–	–	BLD	–
Cn1cc([C@@H]2O[C@H](CO)[C@@H](O)[C@H]2O)c(=O)c(C(N)=O)n1	91	291	BLD	–
NC(=O)c1nccc([C@@H]2O[C@H](CO)[C@@H](O)[C@H]2O)n1	8.7	> 200	BLD	–
